Measurements reported in ChEMBL document CHEMBL3351483, “Desmethyl macrolides: synthesis and evaluation of 4-desmethyl telithromycin” (ACS Med Chem Lett, 2014).
Values after ≈ are worked out from the molar mass of the structure shown.

Tests used:
Staphylococcus aureus [1] = assay: Antimicrobial activity against Staphylococcus aureus UCN14 harboring ribosome A2058T mutant; type: functional
Escherichia coli [2] = assay: Antimicrobial activity against tolC-negative Escherichia coli DK/2058G harboring ribosome A2058G mutant; type: functional
In short: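 MIC determination in a tolC(−) E. coli strain lacking the outer-membrane efflux pump, carrying a mixed ribosome population of wild-type and A2058G mutant at about 1:1.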

Escherichia coli [3] = assay: Antimicrobial activity against Escherichia coli SQ171/2058G harboring ribosome A2058G mutant; type: functional
Escherichia coli [4] = assay: Antimicrobial activity against tolC-negative wild type Escherichia coli DK/pKK3535; type: functional
In short: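 MIC determined against E. coli DK/pKK3535, a tolC(−) strain that lacks the outer-membrane TolC efflux pump, which recognizes antibacterial drugs, and that carries wild-type ribosomes.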

Staphylococcus aureus [5] = assay: Antimicrobial activity against Staphylococcus aureus ATCC 33591 harboring ermA gene; type: functional
Bacterial 70S ribosome = assay: Binding affinity to Escherichia coli ribosomes after 2 hrs by fluorescence polarization assay in presence of BODIPY-labeled erythromycin A
In short: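 Competitive fluorescence polarization binding assay with isolated E. coli ribosomes and BODIPY-labelled erythromycin as the displaced probe; dissociation constant (Kd) derived from probe displacement.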

[6] = Selectivity ratio of MIC for Escherichia coli […] harboring ribosome A2058G mutant to MIC for tolC-negative wild type Escherichia coli DK/pKK3535; type: functional

For `CC[C@H]1OC(=O)[C@H](C)C(=O)[C@H](C)[C@@H](O[C@@H]2O[C@H](C)C[C@H](N(C)C)[C@H]2O)[C@](C)(OC)C[C@@H](C)C(=O)[C@H](C)[C@H]2N(CCCCn3cnc(-c4cccnc4)c3)C(=O)O[C@]12C` [TELITHROMYCIN], the MIC (Staphylococcus aureus [1]) was > 256 µg/mL, the MIC (Escherichia coli [2]) was 4 µg/mL (≈ 4.93 µM) and the MIC (Escherichia coli [3]) was > 256 µg/mL. The MIC (Escherichia coli [4]) was 0.5 µg/mL (≈ 0.616 µM), the MIC (Staphylococcus aureus [5]) was > 128 µg/mL and the Kd (Bacterial 70S ribosome) was 6.4 nM.
In the case of `CC[C@H]1OC(=O)[C@H](C)C(=O)C[C@@H](O[C@@H]2O[C@H](C)C[C@H](N(C)C)[C@H]2O)[C@](C)(OC)C[C@@H](C)C(=O)[C@H](C)[C@H]2N(CCCCn3cnc(-c4cccnc4)c3)C(=O)O[C@]12C`, the MIC (Staphylococcus aureus [1]) is reported as > 128 µg/mL, the Selectivity ratio [6] is reported as 4 and the MIC (Escherichia coli [2]) is reported as 1 µg/mL (≈ 1.25 µM). For the same compound, the MIC (Escherichia coli [3]) was > 256 µg/mL, the MIC (Escherichia coli [4]) was 0.5 µg/mL (≈ 0.627 µM) and the MIC (Staphylococcus aureus [5]) was > 128 µg/mL. For the same compound, the Kd (Bacterial 70S ribosome) was 6.4 nM.
